# Laboratory results reported in PMC6936494 (Proceedings of the National Academy of Sciences of the …, 2019).
# Entries after “also recorded” stand apart in the source; their conditions may differ. Like-named read-outs stand apart in the source and are kept apart here.
# T1: N-terminal domain of LiaX (Enterococcus faecalis, UniProt Q834B6)
# T1 sequence (Q834B6 1-275): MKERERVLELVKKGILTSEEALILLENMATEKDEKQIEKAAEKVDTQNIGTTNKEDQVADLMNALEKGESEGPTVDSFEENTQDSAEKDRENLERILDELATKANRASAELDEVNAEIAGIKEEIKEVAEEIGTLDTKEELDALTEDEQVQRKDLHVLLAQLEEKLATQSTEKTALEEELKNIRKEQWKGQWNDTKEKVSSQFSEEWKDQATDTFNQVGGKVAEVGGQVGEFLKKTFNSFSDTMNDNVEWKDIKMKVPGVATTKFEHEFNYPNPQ
# T2: N-terminal LiaX (Enterococcus faecalis, UniProt Q834B6)
# T2 sequence (Q834B6 1-277): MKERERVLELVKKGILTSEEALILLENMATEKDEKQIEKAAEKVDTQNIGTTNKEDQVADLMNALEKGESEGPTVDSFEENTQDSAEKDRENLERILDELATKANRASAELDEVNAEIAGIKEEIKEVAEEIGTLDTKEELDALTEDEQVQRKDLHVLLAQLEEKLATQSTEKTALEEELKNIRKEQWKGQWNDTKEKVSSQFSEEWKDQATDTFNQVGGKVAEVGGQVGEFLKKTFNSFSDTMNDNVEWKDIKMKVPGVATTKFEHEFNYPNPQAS
# T3: full length LiaX (Enterococcus faecalis, UniProt Q834B6)
# T3 sequence (Q834B6 1-533): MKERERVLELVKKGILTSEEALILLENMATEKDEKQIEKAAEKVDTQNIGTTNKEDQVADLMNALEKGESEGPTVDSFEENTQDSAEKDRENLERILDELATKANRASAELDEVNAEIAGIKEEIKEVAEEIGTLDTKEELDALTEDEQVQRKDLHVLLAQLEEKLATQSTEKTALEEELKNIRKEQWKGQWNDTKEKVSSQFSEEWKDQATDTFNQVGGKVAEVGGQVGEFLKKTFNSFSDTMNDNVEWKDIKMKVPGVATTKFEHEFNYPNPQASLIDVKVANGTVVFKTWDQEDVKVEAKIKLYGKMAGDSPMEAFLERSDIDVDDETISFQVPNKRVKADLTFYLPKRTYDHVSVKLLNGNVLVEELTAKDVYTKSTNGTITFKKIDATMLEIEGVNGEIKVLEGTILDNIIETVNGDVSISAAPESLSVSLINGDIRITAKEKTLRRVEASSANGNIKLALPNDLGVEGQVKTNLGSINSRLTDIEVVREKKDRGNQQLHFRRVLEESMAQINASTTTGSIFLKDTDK
# B1: N-terminal LiaX: purified N-terminal LiaX (residues 1-277; His-tagged variant residues 1-275) (protein)
# chain: T1 sequence (Q834B6 1-275)
# modifications: labeled with a RED-tris-NTA his-tag specific dye (NanoTemper); left off: His6, C-terminal, kept
# Key:
# [1] = biological target: T1, N-terminal domain of LiaX; experiment: Microscale thermophoresis with His-tag specific dye, N-terminal domain of LiaX; format: binding, Enterococcus faecalis S613
# OG1RF and S613 = conditions: including against E. faecalis; ref [23], [24]; cited from earlier work
# [2] = biological target: N-terminal domain of LiaX (Enterococcus faecalis); experiment: MST
# [3] = biological target: N-terminal domain of LiaX (Enterococcus faecalis); experiment: MST; remark: listed apart in the source
# N-terminal LiaX = biological target: T2, N-terminal LiaX; experiment: LL-37 binding by microscale thermophoresis, amine reactive dye, N-terminal LiaX; set-up: species or system Enterococcus faecalis S613
# Procedure, shortened: (§1)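 Recombinant LiaX (full length or N-terminal domain, His/SUMO-tagged) was expressed in E. coli BL-21 and nickel-column purified, then labeled with NT-647. Microscale thermophoresis ran at 25% LED power in 0.1 M phosphate buffer pH 7.4, 0.0027 M KCl, 0.137 M NaCl and 1 mM TCEP, with or without 5% DMSO. Fluorescence changes were recorded across increasing LL-37 variant concentrations to derive Kd.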
# full length LiaX = biological target: T3, full length LiaX; experiment: LL-37 binding by microscale thermophoresis, amine reactive dye, full length LiaX; set-up: species or system Enterococcus faecalis S613
# Procedure, shortened: as §1
# liaFSR and liaXYZ = experiment: qRT-PCR for liaFSR and liaXYZ expression; format: cell-based, Enterococcus faecalis; conditions: OG1RF
# E. faecalis strains = experiment: LL-37 killing assay; format: cell-based, Enterococcus faecalis; conditions: OG1RFΔliaR; 50 µg/ml LL-37, 2 h
# E. faecalis [4] = experiment: C. elegans infection assay with exogenous N-terminal LiaX; format: in vivo, Enterococcus faecalis; host Caenorhabditis elegans
# Procedure, shortened: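 Recombinant N-terminal LiaX domain (His/SUMO-tagged) was expressed in E. coli BL-21 and nickel-column purified. Synchronized young adult worms (60–90) were infected with E. faecalis on BHI agar plus gentamicin (10 µg/mL). They were then moved to a liquid killing format (20% BHI broth, 80% M9W buffer) containing N-terminal LiaX at 0.1 to 500 nM, held at 25 °C, and deaths scored daily. Results come from 3 independent experiments, with Kaplan–Meier log-rank or 1-way ANOVA analysis.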
# [5] = tested on: DAP-S E. faecalis strains; format: cell-based, Enterococcus faecalis
# E. faecalis [6] = experiment: Growth kinetics with LiaX; format: cell-based, Enterococcus faecalis; conditions: functional concentrations; 100 nM in BHI, OD600, 24 h
# [7] = tested on: Staphylococcus aureus ATCC29213; experiment: DAP MIC by broth microdilution with exogenous LiaX or N-terminal LiaX, S. aureus; format: cell-based; conditions: 50 nM exogenous protein
molecule,measurement,setting,value
SSLLEKGLDGAKKAVGGLGKLGKDAVEDLESVGKGAVHDVKDVLDSVL [DCD-1L],binding affinity to N-terminal domain of LiaX,"[1]; His-tag specific dye, DCD-1L tested up to 1,000 µM",no detectable binding affinity
same,antimicrobial activity,OG1RF and S613,"broad-spectrum antimicrobial activity, including against E. faecalis"
human cathelicidin LL-37 (peptide),Kd,[2],5.27 µM
same,Kd,[3],10.6 µM
CC[C@H](C)[C@H](NC(=O)[C@H](CCCCN)NC(=O)[C@H](CCC(=O)O)NC(=O)[C@H](CCCCN)NC(=O)[C@H](CO)NC(=O)[C@H](CCCCN)NC(=O)[C@H](CCCNC(=N)N)NC(=O)[C@H](Cc1ccccc1)NC(=O)[C@H](Cc1ccccc1)NC(=O)[C@H](CC(=O)O)NC(=O)CNC(=O)[C@H](CC(C)C)NC(=O)[C@@H](N)CC(C)C)C(=O)NCC(=O)N[C@@H](CCCCN)C(=O)N[C@@H](CCC(=O)O)C(=O)N[C@@H](Cc1ccccc1)C(=O)N[C@@H](CCCCN)C(=O)N[C@@H](CCCNC(=N)N)C(=O)N[C@H](C(=O)N[C@H](C(=O)N[C@@H](CCC(N)=O)C(=O)N[C@@H](CCCNC(=N)N)C(=O)N[C@H](C(=O)N[C@@H](CCCCN)C(=O)N[C@@H](CC(=O)O)C(=O)N[C@@H](Cc1ccccc1)C(=O)N[C@@H](CC(C)C)C(=O)N[C@@H](CCCNC(=N)N)C(=O)N[C@@H](CC(N)=O)C(=O)N[C@@H](CC(C)C)C(=O)N[C@H](C(=O)N1CCC[C@H]1C(=O)N[C@@H](CCCNC(=N)N)C(=O)N[C@H](C(=O)N[C@@H](CCC(=O)O)C(=O)N[C@@H](CO)C(=O)O)[C@@H](C)O)C(C)C)[C@@H](C)CC)C(C)C)[C@@H](C)CC [LL-37],Kd,N-terminal LiaX,10.6 ± 0.43 µM
same,Kd,[1],5.27 ± 1.14 µM
same,Kd,full length LiaX,8.26 ± 0.28 µM
B1,transcription of liaFSR and liaXYZ,"liaFSR and liaXYZ; 50 nM protein without DAP, vs untreated",no effect on the levels of transcription
same,LiaFSR activation relative to DAP alone or DAP with full-length LiaX,liaFSR and liaXYZ; N terminus of LiaX plus DAP,significantly higher and more pronounced
same,transcription of liaFSR and liaXYZ,"liaFSR and liaXYZ; protein plus subinhibitory DAP, listed as N terminus of LiaX",maximal activation of the LiaFSR cell envelope stress response; also recorded: highly up-regulated
same,protection from LL-37 killing,E. faecalis strains,did not protect OG1RFΔliaR from LL-37–mediated killing
same,virulence in C. elegans,"E. faecalis [4]; OG1RF and S613, 100 nM purified N-terminal LiaX (Fig. 6), listed as N terminus of LiaX",more virulent; also recorded: increased virulence
same,"virulence in C. elegans, dose dependence","E. faecalis [4]; OG1RF or S613, 5-100 nM N-terminus LiaX",dose-dependent manner
same,virulence in C. elegans,"E. faecalis [4]; OG1RFΔliaR and TMΔliaR, exogenous N terminus of LiaX","did not, however, alter the virulence"
same,increase in DAP MIC,"[5]; OG1RF, 50 nM exogenous protein",over 8 fold
same,protection against DAP,"[5]; OG1RF, 1 to 100 nM N-terminal LiaX, up to 200 nM full-length LiaX",high level of protection to OG1RF in a concentration-dependent manner
same,protection against DAP,"[5]; OG1RFΔliaR, 50 nM exogenous protein",did not protect OG1RFΔliaR against DAP
same,increase in DAP MIC,"[5]; S613, 50 nM exogenous protein",over 8 fold
same,effect on growth of E. faecalis,E. faecalis [6],no impact on the growth
same,change in DAP MIC,[7],did not change under any condition
